Data reported in ChEMBL document CHEMBL5335784, “Discovery of a novel 1,3,4-oxadiazol-2-one-based NLRP3 inhibitor as a pharmacological agent to mitigate cardiac and metabolic complications in an experimental model of diet-induced metaflammation” (Eur J Med Chem, 2023).

Legend:
[1] = Cytotoxicity against human THP-1 cells assessed as reduction in cell viability measured after 72 hr by MTT assay; type: toxicity, cell-based; conditions: read-out: TC50
Summary of the method: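 Undifferentiated THP-1 cells exposed to 0.1–100 μM compound for 72 h. Viability read by MTT reduction at 570 nm. TC50 from concentration–response; three experiments.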

[2] = n-Octanol/water distribution coefficient, log D of the compound at pH 7.4 measured after 4 hrs by shake flask method; type: physicochemical
Summary of the method: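 Shake-flask at room temperature between n-octanol and 50 mM phosphate buffer pH 7.4, ionic strength 0.15 M KCl. Phases were pre-saturated by 4 h shaking. Compound at about 0.1 mg/ml in buffer, shaken about 20 min with n-octanol, then centrifuged at 10000 rpm for 10 min.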

[3] = Metabolic stability of the compound in human THP-1 cells at 100 uM measured after 24 hrs by RP-HPLC analysis; type: ADME, cell-based; conditions: thp-1, 24 h
Summary of the method: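 Lysate from PMA-differentiated THP-1 cells (RIPA buffer) at 37 °C with compound at 100 μM, added from 10 mM DMSO stock. Aliquots deproteinized with CH3CN/0.1% TFA, centrifuged, filtered and quantified by RP-HPLC at 226/254 nm against external standards. Pseudo-first-order t1/2 from exponential decay fit; three independent experiments.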

[4] = Metabolic stability of the compound in human serum at 100 uM measured after 24 hrs by RP-HPLC analysis; type: ADME, cell-free
Summary of the method: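 Human male AB serum at 37 °C with compound at 100 μM (from 10 mM DMSO stock), sampled over 24 h. Aliquots deproteinized with CH3CN/0.1% TFA, centrifuged, filtered and analysed by RP-HPLC (phenyl column, 226/254 nm) with calibration 1-100 μM. Pseudo-first-order t1/2 from exponential decay fit.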

[5] = Stability of the compound in PBS at 100 uM at pH 7.4 measured after 24 hrs by RP-HPLC analysis; type: physicochemical; conditions: buffer, pH 7.4, 24 h
Summary of the method: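 Compound added from 10 mM DMSO stock to 50 mM PBS pH 7.4 at 37 °C. Sampled at intervals over 48 h and analysed by RP-HPLC with UV detection at 226/254 nm against calibration standards.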

Row | Structure (SMILES) | CC50 at 72 h [1] | also measured
1 | CCOC(=O)CN(Cc1ccccc1)c1nnc(NC(=O)c2ccccc2Cl)s1 | 91.6 µM | 
2 | CCOC(=O)C1CCCN(c2nnc(NC(=O)c3ccccc3Cl)s2)C1 (centres undefined) | 79.7 µM | 
3 | COC(=O)c1ccc(-c2nc(Cc3cccc(C(F)(F)F)c3)no2)cc1 | > 100 µM | 
4 | CC(C)c1cc(Cl)cc(C(C)C)c1NC(=O)NS(=O)(=O)c1cc(C(C)(C)O)co1 | 92.5 µM | 
5 | CC(C)(C)OC(=O)Cn1nc(Cc2ccccc2Cl)oc1=O | 98.9 µM | logD at 4 h [2]: 3.1
6 | O=C(O)Cn1nc(Cc2ccccc2Cl)oc1=O | 94.6 µM | logD at 4 h [2]: -1.66; Stability [3]: Stable; Stability [4]: Stable; Stability [5]: Stable
7 | COc1ccc(Cn2nc(Cc3ccccc3Cl)oc2=O)cc1 | 64.8 µM | 
8 | COC(=O)c1ccc(-c2noc(Cc3ccccc3Cl)n2)cc1 | > 100 µM | 
9 | COC(=O)c1ccc(-c2noc(Cc3cccc(C(F)(F)F)c3)n2)cc1 | 94.5 µM | 
10 | CCOC(=O)c1ccc(Cn2nc(Cc3ccccc3Cl)oc2=O)cc1 | > 100 µM | 
11 | CCOC(=O)CN(C)c1nnc(NC(=O)c2ccccc2Cl)s1 | 96.1 µM | 
12 | O=C(O)c1ccc(-c2nc(Cc3cccc(C(F)(F)F)c3)no2)cc1 | 27.3 µM | 
13 | O=c1oc(Cc2ccccc2Cl)nn1Cc1nn[nH]n1 | > 100 µM | logD at 4 h [2]: -1.09
